# Measured values from ChEMBL document CHEMBL1148581, “Antimalarial and antiplasmodial activities of norneolignans. Syntheses and SAR” (J Med Chem, 2006).
# Activity calls are given as the source filed them. The calls are words filed in the database; no cut-off is given here.
# System: Plasmodium falciparum
# Test: Antiplasmodial activity against Plasmodium falciparum 3D7
# Type: functional, organism-based
# Conditions: not given
# Summary of the method: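 Desjardins [³H]phenylalanine incorporation method (Ziegler modification). Parasitized erythrocytes (blood type 0, 5% hematocrit, 2-3% parasitemia) mixed with compounds in RPMI 1640/HEPES with 0.45% Albumax II, L-glutamine, hypoxanthine, gentamicin; final DMSO ≤0.5%. 24 h at 37 °C under 93% N₂/5% CO₂/2% O₂, then label added for further 24 h; filter-harvested, scintillation counted. Three experiments, each in triplicate; IC50.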
row,SMILES,IC50
1,C=CC(/C=C/c1ccccc1F)c1cc(OC)cc(OC)c1 (configuration not stated),6 µg/mL
2,C=CC(/C=C/c1ccc(F)cc1F)c1ccc(OC)cc1OC (configuration not stated),7 µg/mL
3,C=CC(/C=C/c1ccccc1CN(C)C)c1ccc(Cl)cc1Cl (configuration not stated),3 µg/mL
4,C=C[C@@H](/C=C/c1ccc(O)cc1)c1ccc(O)cc1,20 µg/mL
5,CCC(/C=C/c1ccc(OC)cc1OC)c1ccc(Cl)cc1Cl (configuration not stated),6 µg/mL
6,C=CC(/C=C/c1ccccc1C(F)(F)F)c1ccc(Cl)cc1Cl (configuration not stated),8.2 µg/mL
7,C=CCOc1ccc(CCCc2ccc(OC)cc2OC)cc1,9.5 µg/mL
8,CCC(/C=C/c1ccccc1F)c1cc(OC)cc(OC)c1 (configuration not stated),6 µg/mL
9,C=CCOc1ccc(CCC(CC)c2ccc(OC)cc2OC)cc1 (configuration not stated),3 µg/mL
10,C=CC(/C=C/c1ccc(Cl)cc1Cl)c1ccc(OC)cc1OC (configuration not stated),1.5 µg/mL
11,CCC(/C=C/c1ccccc1CN(C)C)c1ccc(Cl)cc1Cl (configuration not stated),4.1 µg/mL
12,CCC(/C=C/c1ccc(Cl)cc1Cl)c1ccc(OC)cc1OC (configuration not stated),4.2 µg/mL
13,C=CCOc1ccc(/C=C/C(C=C)c2ccc(OC)cc2OC)cc1 (configuration not stated),7 µg/mL
14,C=CC(/C=C/c1ccc(OC)cc1OC)c1ccc(Cl)cc1Cl (configuration not stated),7 µg/mL
15,C=CC(/C=C/c1ccc(F)cc1)c1ccc(F)cc1 (configuration not stated),10 µg/mL

# The next lines start with the values.
row,IC50,SMILES
1,6.9 µg/mL,COc1ccc(C2CC(c3ccc(Cl)cc3Cl)OC2C)c(OC)c1 (configuration not stated)
2,13 µg/mL,CCC(/C=C/c1ccc(F)cc1)c1ccc(F)cc1 (configuration not stated)
3,14 µg/mL,C=C[C@H](/C=C/c1ccc(O)cc1)c1ccc(O)cc1
4,16 µg/mL,C=CCOc1ccc(C(O)CC(C=C)c2ccc(OC)cc2OC)cc1 (configuration not stated)
5,6 µg/mL,CCC(/C=C/c1ccccc1C(F)(F)F)c1ccc(Cl)cc1Cl (configuration not stated)
6,3.9 µg/mL,CCC(/C=C/c1ccc(F)cc1F)c1ccc(OC)cc1OC (configuration not stated)
7,6 µg/mL,C=CC(/C=C/c1ccc(OC)c(OC)c1OC)c1cccc(F)c1 (configuration not stated)
8,3.9 µg/mL,CCC(/C=C/c1ccc(OC)c(OC)c1OC)c1cccc(F)c1 (configuration not stated)
9,3 µg/mL,COc1ccc(C2CC(c3ccccc3Br)OC2C)c(OC)c1 (configuration not stated)
10,2.2 µg/mL,C=CCOc1ccc(CCC(CCCC)c2ccc(OC)cc2OC)cc1 (configuration not stated)
11,4 µg/mL,C=CCOc1ccc(/C=C/C(CC)c2ccc(OC)cc2OC)cc1 (configuration not stated)
12,13 µg/mL,C=CC(/C=C/c1ccc(O)cc1)c1ccc(O)cc1 (racemic)
13,8.8 µg/mL,C=CC(/C=C/c1ccccc1Br)c1ccc(OC)cc1OC (configuration not stated)
14,5.2 µg/mL,C=CCOc1ccc(CCC(C=C)c2ccc(OC)cc2OC)cc1 (configuration not stated)
15,5.4 µg/mL,CCC(/C=C/c1ccccc1Br)c1ccc(OC)cc1OC (configuration not stated)
16,2.7 µg/mL,C=CCOc1ccc(/C=C/C(CCCC)c2ccc(OC)cc2OC)cc1 (configuration not stated)

# System: Mus musculus
# Test: Antimalarial activity in NMRI mice (Mus musculus) infected with Plasmodium berghei K173 at 25 mg/kg
# Type: functional
# Conditions: not given
# Summary of the method: (§1)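 Mice inoculated day 0 with 1×10⁶ P. berghei K173-infected red cells in 0.2 mL 0.9% saline; five mice per group. At day 4 (parasitemia 2-9%), ip dosing in 0.9% saline with 10% Tween 80, pH 4.5, on days 4 and 5; control group untreated or vehicle-injected. Day-5 tail-vein blood smear, Giemsa-stained, infected cells counted microscopically; % inhibition versus control.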
row,SMILES,inhibition in vivo at 25 mg/kg
1,C=CC(/C=C/c1ccc(Cl)cc1Cl)c1ccc(OC)cc1OC (configuration not stated),57%
2,C=CCOc1ccc(CCC(CCCC)c2ccc(OC)cc2OC)cc1 (configuration not stated),25%

# System: Mus musculus
# Test: Antimalarial activity in NMRI mice (Mus musculus) infected with Plasmodium berghei K173 at 50 mg/kg
# Type: functional
# Conditions: not given
# Summary of the method: as §1
row,SMILES,inhibition in vivo at 50 mg/kg
1,C=CCOc1ccc(CCC(CCCC)c2ccc(OC)cc2OC)cc1 (configuration not stated),49%

# System: Mus musculus
# Test: Antimalarial activity in NMRI mice (Mus musculus) infected with Plasmodium berghei K173 at 100 mg/kg
# Type: functional
# Conditions: not given
# Summary of the method: as §1
row,SMILES,inhibition in vivo at 100 mg/kg
1,C=CCOc1ccc(CCC(CCCC)c2ccc(OC)cc2OC)cc1 (configuration not stated),59%

# Species on record: Oryctolagus cuniculus
# Test: Inhibitory activity against SERCA in rabbit muscle at 3.5 ug/mL
# Type: tissue-based
# Conditions: Muscle tissue
row,SMILES,inhibition
1,C=CC(/C=C/c1ccc(Cl)cc1Cl)c1ccc(OC)cc1OC (configuration not stated),inactive
2,C=CCOc1ccc(CCC(CCCC)c2ccc(OC)cc2OC)cc1 (configuration not stated),inactive
